Laboratory results published in ChEMBL document CHEMBL1125724, “Potential anti-AIDS agents. Synthesis and antiviral activity of naphthalenesulfonic acid derivatives against HIV-1 and HIV-2” (1991).
Values after ≈ are worked out from the molar mass of the structure shown.

Columns and labels:
[1] = system: MT4; experiment: Cell viability at a concentration of 4(6.7) ug/mL (uM).; assay type: functional, Homo sapiens
[2] = system: MT4; experiment: Compound was evaluated for inhibitory effect against MT-4 cells of HIV-1 at a concentration of 100(167) ug/mL (uM).; assay type: functional, Homo sapiens
Summary of the method: (§1)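 HIV-1 (HTLV-III_B) infected MT-4 cells at multiplicity of infection 0.02, incubated with a range of compound concentrations for 4 days. Viable cells counted by MTT method. Per-concentration inhibition of virus-induced cytopathogenicity; values are means of two separate experiments.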

[3] = system: MT4; experiment: Cell viability at a concentration of 0.8(1.3) ug/mL (uM).; assay type: functional, Homo sapiens
[4] = system: MT4; experiment: Compound was evaluated for inhibitory effect against MT-4 cells of HIV-1 at a concentration of 0.8(1.3) ug/mL (uM).; assay type: functional, Homo sapiens; summary of the method: as §1
[5] = system: MT4; experiment: Compound was evaluated for inhibitory effect against MT-4 cells of HIV-1 at a concentration of 4(6.7) ug/mL (uM).; assay type: functional, Homo sapiens; summary of the method: as §1
[6] = target: Human immunodeficiency virus type 1 reverse transcriptase (Human immunodeficiency virus 1) (UniProt Q72547); details: 33.4 uM
[7] = system: MT4; experiment: Compound was evaluated for inhibitory effect against MT-4 cells of HIV-2 at a concentration of 20(33.4) ug/mL (uM).; assay type: functional, Homo sapiens
Summary of the method: (§2)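 HIV-2 (ROD strain) infected MT-4 cells at multiplicity of infection 0.02, incubated with a range of compound concentrations for 4 days. Viable cells counted by MTT method. Per-concentration inhibition of virus-induced cytopathogenicity; values are means of two separate experiments.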

[8] = system: MT4; experiment: Cell viability at a concentration of 100(167) ug/mL (uM).; assay type: functional, Homo sapiens
[9] = system: MT4; experiment: Compound tested for its ability to reduce viability of mock-infected MT-4 cells.; assay type: functional; details: Homo sapiens, read-out: CD50 (the source's name)
Summary of the method: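 Mock-infected MT-4 cells were incubated 4 days with a range of compound concentrations, and viability was read by MTT. CD50 is the 50% cytotoxic dose from reduced viability, given as the mean of two separate experiments.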

[10] = system: MT4; experiment: Compound was evaluated for inhibitory effect against MT-4 cells of HIV-2 at a concentration of 0.8(1.3) ug/mL (uM).; assay type: functional, Homo sapiens; summary of the method: as §2
[11] = system: MT4; experiment: Cell viability at a concentration of 20(33.4) ug/mL (uM).; assay type: functional, Homo sapiens
[12] = system: MT4; experiment: Compound tested for its inhibition of HIV-2 induced cytopathogenicity in MT-4 cells.; assay type: functional; details: Homo sapiens, read-out: ED50 (the source's name)
Summary of the method: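 MT-4 cells infected with HIV-2 (ROD) at MOI 0.02 and incubated 4 days with a range of compound concentrations. Viable cells were counted by MTT. ED50 is the dose giving 50% inhibition of virus-induced cytopathogenicity, given as the mean of two separate experiments.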

[13] = system: MT4; experiment: Compound was evaluated for inhibitory effect against MT-4 cells of HIV-2 at a concentration of 4(6.7) ug/mL (uM).; assay type: functional, Homo sapiens; summary of the method: as §2
[14] = target: Human immunodeficiency virus type 1 reverse transcriptase (Human immunodeficiency virus 1) (UniProt Q72547); details: 6.7 uM
[15] = system: MT4; experiment: Compound tested for its inhibition of HIV-1 induced cytopathogenicity in MT-4 cells.; assay type: functional; details: Homo sapiens, read-out: ED50 (the source's name)
Summary of the method: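 MT-4 cells infected with HIV-1 (HTLV-III_B) at MOI 0.02 and incubated 4 days with a range of compound concentrations. Viable cells were counted by MTT. ED50 is the 50% antiviral dose from inhibition of virus-induced cytopathogenicity, given as the mean of two separate experiments.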

[16] = system: MT4; experiment: Compound was evaluated for inhibitory effect against MT-4 cells of HIV-1 at a concentration of 20(33.4) ug/mL (uM).; assay type: functional, Homo sapiens; summary of the method: as §1
[17] = system: MT4; experiment: Compound was evaluated for inhibitory effect against MT-4 cells of HIV-2 at a concentration of 100(167) ug/mL (uM).; assay type: functional, Homo sapiens; summary of the method: as §2
[18] = target: Human immunodeficiency virus type 1 reverse transcriptase (Human immunodeficiency virus 1) (UniProt Q72547)
[19] = system: MT4; experiment: Compound was evaluated for inhibitory effect against MT-4 cells of HIV-2 at a concentration of 4(4) ug/mL (uM).; assay type: functional, Homo sapiens; summary of the method: as §2
[20] = system: MT4; experiment: Compound was evaluated for inhibitory effect against MT-4 cells of HIV-1 at a concentration of 20(20.2) ug/mL (uM).; assay type: functional, Homo sapiens; summary of the method: as §1
[21] = system: MT4; experiment: Compound was evaluated for inhibitory effect against MT-4 cells of HIV-1 at a concentration of 100(101) ug/mL (uM).; assay type: functional, Homo sapiens; summary of the method: as §1
[22] = target: Human immunodeficiency virus type 1 reverse transcriptase (Human immunodeficiency virus 1) (UniProt Q72547); experiment: Compound tested for % inhibition of cell-free HIV-1 Reverse Transcriptase at a concentration of 4 uM
Summary of the method: (§3)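 HIV-1 RT came from disrupted, partially purified, concentrated virions. Reaction ran 30 min at 37 °C in 50 mM Tris-HCl pH 8.4 with 2 mM DTT, 100 mM KCl, 10 mM MgCl2, 0.1% Triton X-100, [methyl-3H]dTTP (1 µCi, 30 Ci/mmol), poly(rA)·oligo(dT) template and compound. It was stopped with 5% TCA, and precipitate was filter-collected and scintillation-counted. Variation was at most 10%.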

[23] = system: MT4; experiment: Compound was evaluated for inhibitory effect against MT-4 cells of HIV-2 at a concentration of 100(101) ug/mL (uM).; assay type: functional, Homo sapiens; summary of the method: as §2
[24] = system: MT4; experiment: Compound was evaluated for inhibitory effect against MT-4 cells of HIV-2 at a concentration of 0.8(0.8) ug/mL (uM).; assay type: functional, Homo sapiens; summary of the method: as §2
[25] = system: MT4; experiment: Cell viability at a concentration of 20(20.2) ug/mL (uM).; assay type: functional, Homo sapiens
[26] = target: Human immunodeficiency virus type 1 reverse transcriptase (Human immunodeficiency virus 1) (UniProt Q72547); experiment: Compound tested for % inhibition of cell-free HIV-1 Reverse Transcriptase at a concentration of 505 uM; summary of the method: as §3
[27] = system: MT4; experiment: Cell viability at a concentration of 4(4) ug/mL (uM).; assay type: functional, Homo sapiens
[28] = system: MT4; experiment: Cell viability at a concentration of 0.8(0.8) ug/mL (uM).; assay type: functional, Homo sapiens
[29] = system: MT4; experiment: Compound was evaluated for inhibitory effect against MT-4 cells of HIV-1 at a concentration of 0.8(0.8) ug/mL (uM).; assay type: functional, Homo sapiens; summary of the method: as §1
[30] = system: MT4; experiment: Compound was evaluated for inhibitory effect against MT-4 cells of HIV-1 at a concentration of 4(4) ug/mL (uM).; assay type: functional, Homo sapiens; summary of the method: as §1
[31] = system: MT4; experiment: Compound was evaluated for inhibitory effect against MT-4 cells of HIV-2 at a concentration of 20(20.2) ug/mL (uM).; assay type: functional, Homo sapiens; summary of the method: as §2
[32] = target: Human immunodeficiency virus type 1 reverse transcriptase (Human immunodeficiency virus 1) (UniProt Q72547); experiment: Compound tested for % inhibition of cell-free HIV-1 Reverse Transcriptase at a concentration of 20.2 uM.; summary of the method: as §3
[33] = system: MT4; experiment: Cell viability at a concentration of 100(1.1) ug/mL (uM).; assay type: functional, Homo sapiens
[34] = target: Human immunodeficiency virus type 1 reverse transcriptase (Human immunodeficiency virus 1) (UniProt Q72547); experiment: Inhibitory dose at a concentration 505 uM cell-free HIV-1 Reverse Transcriptase
Summary of the method: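 HIV-1 RT from disrupted, partially purified and concentrated virions. 37 °C for 30 min in 50 mM Tris-HCl pH 8.4, 2 mM DTT, 100 mM KCl, 10 mM MgCl₂, 0.1% Triton X-100, 1 µCi [methyl-³H]dTTP, 0.01 unit poly(rA)·oligo(dT). Stopped with 5% TCA; precipitate collected on glass-fiber filters and counted by scintillation. Means of two experiments; variation ≤10%.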

[35] = target: Human immunodeficiency virus type 1 protease (Human immunodeficiency virus 1) (UniProt Q72874); experiment: Compound tested for % inhibition of giant cell formation at a concentration of 101 uM
Summary of the method: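 MOLT-4 cells were co-cultured 24 h with an equal number of HUT-78/HTLV-III_B cells in the presence of compound. Giant (syncytial) cells were counted microscopically and inhibition of giant cell formation was scored.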

CCCCCCCCCCCCCCCC(=O)Nc1cc(S(=O)(=O)O)cc2cc(S(=O)(=O)O)cc(O)c12
Cell viability [1]: 0 | Inhibition [2]: 100% | Cell viability [3]: 0 | Inhibition [4]: 5% | Inhibition [5]: 0% | inhibition [6]: 4% | Inhibition [7]: 12% | Cell viability [8]: 0 | CC50 [9]: > 100 µg/mL | Inhibition [10]: 6% | Cell viability [11]: 1 | EC50 [12]: 40 µg/mL (≈ 71.7 µM) | Inhibition [13]: 3% | inhibition [14]: 9% | EC50 [15]: 42 µg/mL (≈ 75.3 µM) | Inhibition [16]: 7% | Inhibition [17]: 100% | ID50 [18]: 50 µg/mL (≈ 89.6 µM)

O=S(=O)([O-])c1cc(NS(=O)(=O)c2ccc(-c3ccc(S(=O)(=O)Nc4cc(S(=O)(=O)[O-])c5cccc(S(=O)(=O)[O-])c5c4)cc3)cc2)cc2c(S(=O)(=O)[O-])cccc12.[Na+].[Na+].[Na+].[Na+]
Inhibition [19]: 1% | Inhibition [20]: 8% | Inhibition [21]: 100% | inhibition [22]: 0% | Inhibition [23]: 94% | Inhibition [24]: 0% | CC50 [9]: > 100 µg/mL | Cell viability [25]: 0 | inhibition [26]: 100% | EC50 [12]: 43 µg/mL | Cell viability [27]: 0 | Cell viability [28]: 1 | Inhibition [29]: 0% | Inhibition [30]: 1% | Inhibition [31]: 9% | EC50 [15]: 42 µg/mL | inhibition [32]: 0% | Cell viability [33]: 0 | ID50 [34]: 370 µg/mL | inhibition [35]: 100%
